Rad51 HR inh = blocks human Rad51 in homologous recombination; AID 1385; Q06609; actives 0.085% (n = 200,000); hRad51 DNA strand exchange, fluorescence dequenching; inhibition, % at 10 µM;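 active = inhibition above 40% at the single screening dose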;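 note: 0% = DMSO control wells and 100% = blanks with heterologous ssDNA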
Target sequence (Q06609 whole entry, looked up): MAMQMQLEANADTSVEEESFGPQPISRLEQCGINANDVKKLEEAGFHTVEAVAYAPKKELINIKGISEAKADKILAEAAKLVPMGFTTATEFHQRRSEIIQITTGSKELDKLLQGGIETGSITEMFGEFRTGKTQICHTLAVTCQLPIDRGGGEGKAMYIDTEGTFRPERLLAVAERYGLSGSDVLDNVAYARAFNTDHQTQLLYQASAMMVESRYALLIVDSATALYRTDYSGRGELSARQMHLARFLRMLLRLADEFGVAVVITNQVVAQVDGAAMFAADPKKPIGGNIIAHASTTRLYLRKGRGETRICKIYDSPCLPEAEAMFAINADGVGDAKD
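material = hRad51 filaments on single-stranded DNA | reagent = Donor/quencher-labelled 47-bp dsDNA substrate | compound = 10 µM final, single point | schedule = strand-exchange reaction 15 min at room temperature | measured by = fluorescein emission 520 nm, excitation 485 nm | read-out basis = % inhibition versus plate control and blank means | benchmarks = plate controls and plate blanks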
zVAD death inh = blocks zVAD induced death of L929 cells; actives 0.38% (n = 220,000); L929 zVAD necroptosis rescue, ATP luminescence, 24 h; with zVAD 60 µM; viability rescue, % at 10 µM; AID 1377;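 active = activation, scaled between plate controls, above about 75%, limit read from the data; inactive = activation under that limit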;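 note: 0% = zVAD with DMSO and 100% = DMSO alone without zVAD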
Pf gametocyte = inhibitors of late stage P. falciparum gametocyte viability; P. falciparum stage V gametocytes, ATP luminescence, 24 h; inhibition, % at 10.9 µM; actives 0.065% (n = 150,000); AID 743093;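 active = inhibition above the mean plus 3 SD of compounds within the control limits, set per campaign, cut at about 38% in these data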;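 note: 0% = DMSO wells and 100% = medium only without gametocytes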
Mdm2 ligase inh = blocks human Mdm2 ubiquitin ligase activity; Q00987; cell-based MDM2 ubiquitination luciferase reporter, 2 h; 0 = plate control, 100 = twice control, blank-subtracted; signal enhancement, % at 5 µM; actives 0.11% (n = 210,000);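 active = signal enhancement of 30% or more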;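 note: luminescence tracks abundance of the self-degrading MDM2-luciferase fusion protein; higher signal means inhibition of MDM2 E3 ligase activity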
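test system = mammalian cells stably expressing self-ubiquitinating, self-degrading MDM2 E3–luciferase fusion | quantity = 2000 cells/well | incubation = cell settling 4 h, compound treatment 2 h, both 37 °C | signal = luminescence with SteadyLite reagent, 15 min at room temperature | evaluation = % enhancement relative to plate controls after blank subtraction | benchmarks = plate controls and plate blanks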
TNF necrop inh = TNF-alpha cell death inhibition in Jurkat FADD-/- cells | Jurkat FADD-/- TNF necroptosis rescue, ATP luminescence, 24 h; 0 = TNF only, 100 = no-TNF cells | activation (protection from cell death), % at 10 µM | actives 0.068% (n = 220,000) | AID 463075;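 active = activation, meaning protection from cell death, of at least 50% relative to plate controls; inactive = activation below 50%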;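 note: necroptosis triggered by 40 ng/mL TNF-alpha added together with compound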
zVAD death conf = confirmed blocker of zVAD induced death in L929 cells; actives 16% (n = 760); AID 463117; activation (protection from necroptosis), % at 10 µM; L929 zVAD-induced necroptosis rescue, ATP luminescence, 24 h; shares compounds with zVAD death inh;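 active = mean protection from necroptosis of at least 50% over duplicate tests; inactive = mean protection below 50%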;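 note: 0% = cells with zVAD alone and 100% = vehicle cells without zVAD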
Numbers without * were called inactive; · = not tested or not shown. In the library only some 0.58% were active in any assay of this set; here they are far more common.

SMILES | Rad51 HR inh | zVAD death inh | Pf gametocyte | Mdm2 ligase inh | TNF necrop inh | zVAD death conf
CCCCCCCCNC1=CC(=O)CC(C)(C)C1 | -2 | 0 | 5 | -15 | 0 | ·
O=C(O)c1ccc(Cn2cnc3sc4c(c3c2=O)CCCC4)cc1 | · | 0 | -5 | -36 | 3 | ·
O=C1CNC(=S)N1CCc1ccc(Cl)cc1 | -4 | 83* | 10 | -5 | 21 | 35
Cc1ccc(NC(=O)CSc2ccc(-c3cccnc3)nn2)cc1Cl | 4 | 82* | -13 | 26 | 1 | 1
Cc1ccc(C)c(S(=O)(=O)N2CCN(CC(=O)NC(=O)NCc3ccco3)CC2)c1 | 1 | -1 | 2 | -6 | -2 | ·
O=S(=O)(Nc1ccncc1Cl)c1ccc2ccccc2c1 | -9 | 0 | 19 | -22 | 0 | ·
CC(C)c1ccc(Nc2nnns2)cc1 | · | 0 | 23 | 0 | 2 | ·
COc1ccc(CCNC(=O)COc2ccc(-c3ccc(C)cc3)cc2)cc1OC | -6 | 0 | · | -11 | -3 | ·
CCOC(=O)c1c(N)nn(C(=O)C(C)(C)C)c1-c1ccccc1 | -6 | 0 | -4 | -1 | -1 | ·
Cc1nnc(NC(=O)C2(c3ccccc3)CCOCC2)s1 | 4 | 0 | · | -13 | -1 | ·
COc1cc(/C=N/Nc2ccc(C(F)(F)F)cn2)cc(OC)c1O | -11 | 81* | · | -20 | 36 | 75*
Cc1cnc(NC(=O)c2cc3c(s2)CCCC3)s1 | 6 | 79* | 19 | -8 | 48 | 79*
COCC(C)n1c(C)cc(C(=O)CSc2nnnn2-c2ccc(O)cc2)c1C (stereo not given) | 5 | 76* | · | -5 | 0 | 47
CC(=O)N(C)c1ccc(NC(=O)Nc2ccc(Cl)cc2)cc1 | · | · | -5 | · | · | ·
CC(C)c1ccc(NC(=O)c2sccc2-n2cccc2)cc1 | -2 | 84* | -8 | -7 | 3 | 25
CCN(c1ccccc1)S(=O)(=O)c1ccc(Oc2ccc(-n3ccnc3)cc2)nc1 | -4 | 87* | 29 | -2 | 1 | 1
O=C(CSc1nnc(COc2ccccc2Cl)o1)NC(=O)NC1CCCC1 | -5 | 87* | -16 | 0 | -5 | 35
Cn1nc(C(C)(C)C)cc1NC(=O)Nc1ccc(Cl)cc1 | 16 | 82* | -12 | -7 | 6 | 55*
CCN1CCN(Cc2ccc(NC(=O)c3ccc(C)c(NC(=O)c4csc(-c5ccncc5)n4)c3)cc2C(F)(F)F)CC1 | 3 | 84* | 18 | 17 | -4 | 81*
CCN1CCN(Cc2ccc(NC(=O)c3cc(NC(=O)c4ccno4)cc(OC)c3)cc2C(F)(F)F)CC1 | 2 | 77* | · | 8 | -8 | 73*
COc1ccc(OC[C@@H](O)CNC(=O)c2cccc3c2C(=O)c2ccc(Cl)cc2S3(=O)=O)cc1 | · | · | 2 | · | · | ·
Cc1ccc(Cn2c(=O)n(C)c(=O)c3sccc32)cc1 | · | · | -21 | · | · | ·
CCOC(=O)c1ccc2ncc(-c3ccccc3)nc2c1 | 4 | 76* | 10 | -7 | 0 | 1
Fc1cccc(F)c1/C=N/Nc1ccccn1 | 26 | 90* | 19 | -22 | 13 | 24
O=C(Nc1ccccc1)n1ccc(-c2ccc(-n3ccnc3)cc2)n1 | 9 | 76* | -3 | 6 | 15 | 47
SMILES | Rad51 HR inh | zVAD death inh | Pf gametocyte | Mdm2 ligase inh | TNF necrop inh | zVAD death conf
COc1ccc(NC(=O)c2cc3cccc(OC)c3oc2=Nc2ccc(C(=O)O)cc2)cc1OC | -12 | 82* | 20 | -8 | -6 | 11
CCOc1ccccc1-n1c(SCC(=O)Nc2ccc(CC)cc2)nc2n[nH]c(C)c2c1=N | -2 | 80* | · | -5 | -3 | 43
Cc1[nH][nH]c(=O)c1C(c1c(C)[nH][nH]c1=O)c1cn(Cc2cccc3ccccc23)c2ccccc12 | 8 | 0 | 29 | 8 | -23 | ·
Nc1[nH]n(-c2ccccc2)c(=O)c1N=Nc1ccc2ncsc2c1 | 3 | 2 | 8 | -16 | -1 | ·
CCOC(=O)c1c(N)nn(C(=O)c2ccccc2F)c1-c1ccc(OC)cc1 | 5 | 78* | 17 | 13 | 0 | 0
CC(=O)c1ccc(OCC(=O)Nc2ccc3c(c2)CCC3)cc1 | 3 | 75* | -12 | 14 | -2 | 0
CCCn1nnc(NC(=O)/C=C/c2ccccc2)n1 | 6 | 1 | -10 | -1 | 1 | ·
Fc1cccc(Cl)c1CNn1cn[nH]c1=S | · | 1 | · | -21 | 1 | ·
Cc1cc(C(=O)OCC(=O)N2CCN(C(=O)c3ccco3)CC2)c(C)n1-c1ccc(F)cc1 | 0 | 87* | -22 | -16 | -2 | 35
CC(C)(C)NC(=O)Cn1nnc(-c2ccc(S(C)(=O)=O)cc2)n1 | -22 | 0 | 9 | -10 | 1 | ·
COc1cc(NC(=O)c2ccno2)cc(C(=O)Nc2cccc(C(F)(F)F)c2)c1 | -4 | 2 | -11 | 11 | 3 | ·
NS(=O)(=O)c1ccc(NC(=S)Nc2ccc(C(=O)N3CCCCC3)cc2)cc1 | 6 | 0 | -11 | -2 | -1 | ·
CC1(C(=O)OCC(=O)Nc2ccc3ccccc3c2)CC1(Cl)Cl (stereo not given) | 8 | 78* | 5 | -7 | 3 | 2
COc1ccc2cc(-c3[nH]ncc3CN3CCCN(c4ccccc4)CC3)ccc2c1 | 11 | 1 | · | -8 | 5 | ·
COc1cc(S(=O)(=O)N(Cc2cccnc2)Cc2cccc(OC)c2OC)ccc1-n1cnnn1 | 4 | 1 | -5 | -7 | 0 | ·
COc1ccc(NC(=S)NNC(=S)Nc2cccc(C(F)(F)F)c2)cc1 | 18 | 77* | -5 | -14 | 0 | 6
O=S(=O)(CC(CN1CCCC1)N1CCCC1)c1ccc2ccccc2c1 (stereo not given) | 2 | 82* | 6 | -10 | -11 | 46
Cc1cnc(NC(=O)c2ccco2)s1 | -6 | 83* | · | -2 | 0 | 10
Cc1ccc(NC(=O)c2ccc(N3CCOCC3)c([N+](=O)[O-])c2)cc1S(=O)(=O)N1CCOCC1 | 2 | 77* | · | -4 | -4 | 35
Cc1ccc(C)c(/C=N/Nc2ccccn2)c1 | 4 | 54 | · | -23 | 4 | ·
O=C(O)c1ccccc1C(=O)c1ccc(F)c(F)c1 | · | · | 0 | · | · | ·
CCCCNC(=O)c1ccc2c(c1)ncn2C1CCCCC1 | 2 | 79* | · | -8 | 2 | 33
CC(=O)c1c(C)[nH]c(C(=O)OCc2c(F)cccc2Cl)c1C | -2 | 1 | 10 | -11 | -1 | ·
CC(=O)Nc1ccc(C(=O)OCc2ccc(Cl)cc2)cc1 | -10 | 0 | 13 | 3 | -2 | ·
Cn1ccnc1SCC(=O)Nc1sccc1C#N | -5 | 4 | -2 | -18 | 0 | ·
COc1ccc(NC(=O)Nc2cccc(C(F)(F)F)c2)cn1 | 3 | 77* | -48 | -12 | 4 | 4
N#CCCCN1C(=O)C(=C(C#N)C#N)c2ccccc21 | -5 | 76* | 23 | 3 | -1 | 0
